The text below walks through data of ChEMBL document CHEMBL3232995, “Synthesis and evaluation of effective photoaffinity probe molecule of furospinosulin-1, a hypoxia-selective growth inhibitor” (Bioorg Med Chem, 2014).

Active and inactive are the calls of the source. No cut-off for these calls is given here.

Data set [1] concerns DU-145. As to the kind of experiment: Antiproliferative activity against human DU145 cells under hypoxia condition assessed as growth inhibition at 10 to 100 uM after 24 hrs by MTT assay. The data set is classed as functional, cell-based. The method, boiled down:
(§1)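 DU145 human prostate cancer cells kept in RPMI 1640 with 10% heat-inactivated FBS and kanamycin (50 µg/ml), 5% CO2, 37 °C. Seeded at 1 × 10⁴ cells/well. Held 4 h normoxic, then 12 h under 1% O2/5% CO2/94% N2 to induce hypoxia genes. Compound then added and plates kept a further 24 h hypoxic. Read-out by MTT, with inhibition as percent of parallel negative controls.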

The subject of data set [2] is DU-145. Description: Antiproliferative activity against human DU145 cells under normoxia condition assessed as growth inhibition at 10 to 100 uM after 24 hrs by MTT assay. Type of data set: functional, cell-based. The method, boiled down:
(§2)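 DU145 cells were grown in RPMI 1640 with heat-inactivated 10% FBS and kanamycin (50 µg/ml) under humidified 5% CO2 at 37 °C and seeded at 1 × 10⁴ cells/well. Growth under normoxic conditions was measured by colorimetric MTT assay. Inhibition was taken relative to parallel negative controls.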
(In general: Formazan colour is commonly taken as a measure of viable cells.)

The test system of data set [3] is DU-145. As to the kind of experiment: Antiproliferative activity against human DU145 cells under hypoxia condition assessed as growth inhibition at 3 to 30 uM after 24 hrs by MTT assay. The data set is classed as functional, cell-based. Put shortly: as §1
Data set [4] relates to DU-145. As to the kind of experiment: Inhibition of transcription factor complex formation in hypoxia-induced human DU145 cells assessed as reduction in nuclear proteins and Sp1 oligonucleotide probe complex at 100 to 300 uM by EMSA. Type of data set: functional, cell-based. Put shortly: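 Nuclear extracts were made from DU145 cells under normoxia or hypoxia. They were pre-incubated on ice for 20 min with compound (100 or 300 µM) in binding buffer: 10 mM Tris-HCl pH 7.5, 50 mM KCl, 5 mM MgCl2, 1 mM DTT, 1% glycerol, BSA, poly(dI-dC). Then 5'-biotinylated Sp1 oligonucleotide (4 fmol per 20 µL) was added for 15 min at room temperature. Complexes were resolved on 5% native PAGE in 0.5× TBE, blotted, and detected by streptavidin-HRP/ECL.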
On the technique in general: In EMSA bound probe runs differently from free probe, usually more slowly.

For data set [5], the system named is DU-145. As to the kind of experiment: Antiproliferative activity against normoxia-induced human DU145 cells assessed as growth inhibition after 24 hrs by MTT assay. The data set is classed as functional, cell-based. The method, boiled down: as §2
The subject of data set [6] is CCRF S-180. As to the kind of experiment: Antitumor activity against mouse S180 cells allografted in ddY mouse assessed as tumor growth at 5 mg/kg, po administered once every 2 days for 2 weeks relative to control. The conditions noted are these: CCRF S-180, po.
Data set [7] concerns CCRF S-180. Description: Antitumor activity against mouse S180 cells allografted in ddY mouse assessed as tumor growth at 10 mg/kg, po administered once every 2 days for 2 weeks relative to control. The conditions noted are these: CCRF S-180, po.
The test system of data set [8] is Mus musculus. Description: Toxicity in mouse S180 cells allografted in ddY mouse assessed as weight loss at 5 to 25 mg/kg, po administered once every 2 days for 2 weeks relative to control. The data set is classed as organism-based, CCRF S-180. More on the design: dose 5-25 mg/kg, route oral. The conditions noted are these: in vivo. The method, boiled down: (§3)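 Female ddY mice, 6 weeks old, received S180 sarcoma cells (1 × 10⁶ cells/body) subcutaneously in the right ventral flank. Dosing began one week after implantation: oral suspension in 1% CMC-Na, every other day for 2 weeks (7 doses). Tumors were excised and weighed to give the inhibition ratio against control. Four mice per group. Weight loss and diarrhea were watched throughout.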

The subject of data set [9] is DU-145. Description: Antiproliferative activity against human DU145 cells under hypoxia condition assessed as growth inhibition after 24 hrs by MTT assay. The data set is classed as functional, cell-based. The method, boiled down:
as §1

Data set [10] concerns Mus musculus. As to the kind of experiment: Toxicity in mouse S180 cells allografted in ddY mouse assessed as diarrhea at 5 to 25 mg/kg, po administered once every 2 days for 2 weeks relative to control. More on the design: dose 5-25 mg/kg, route oral. Type of data set: organism-based, CCRF S-180. The conditions noted are these: in vivo. The method, boiled down: as §3
Data set [11] relates to CCRF S-180. As to the kind of experiment: Antitumor activity against mouse S180 cells allografted in ddY mouse assessed as tumor growth at 25 mg/kg, po administered once every 2 days for 2 weeks relative to control. The conditions noted are these: CCRF S-180, po.

Take `CC#CCC/C(C)=C/CC/C(C)=C/CC/C(C)=C/CC/C(C)=C/CCc1ccoc1`: the “growth inhibition (GI)” value in the data set with DU-145 [1] and in the data set on DU-145 [2] was “Active” in each case.
Take `C/C(=C\CC/C(C)=C/CCc1ccoc1)CC/C=C(\C)CC/C=C(\C)CCc1cn(CCCNC(=O)CSC[C@H](NC(=O)c2ccc(C(=O)c3ccccc3)cc2)C(=O)NCCOCCOCCOCCn2cc(CNC(=O)CCCC[C@@H]3SC[C@@H]4NC(=O)N[C@@H]43)nn2)nn1`: in the data set with DU-145 [3], the “growth inhibition (GI)” value is “inactive”. Moreover, the result in the data set with DU-145 [4] was inactive.
Take `C#CCOC/C(C)=C/CC/C(C)=C/CC/C(C)=C/CC/C(C)=C/CCc1ccoc1`: the “growth inhibition (GI)” value in the data set on DU-145 [1] and in the data set on DU-145 [2] was “Active” each time.
With `C/C(=C\CC/C(C)=C/CCc1ccoc1)CC/C=C(\C)CC/C=C(\C)CCc1cn(CCOCCOCCOCCNC(=O)CSC[C@H](NC(=O)c2ccc(C(=O)c3ccccc3)cc2)C(=O)NCCOCCOCCOCCn2cc(CNC(=O)CCCC[C@@H]3SC[C@@H]4NC(=O)N[C@@H]43)nn2)nn1`, in the data set with DU-145 [3], the “growth inhibition (GI)” value is “Active”. The outcome with DU-145 [4] was Active.
On to `C/C(=C\CC/C(C)=C/CCc1ccoc1)CC/C=C(\C)CC/C=C(\C)CCc1cn(CCOCCOCCNC(=O)CSC[C@H](NC(=O)c2ccc(C(=O)c3ccccc3)cc2)C(=O)NCCOCCOCCOCCn2cc(CNC(=O)CCCC[C@@H]3SC[C@@H]4NC(=O)N[C@@H]43)nn2)nn1`, for which the “growth inhibition (GI)” value in the data set with DU-145 [3] was “Active”. In addition, in the data set with DU-145 [4], the outcome was Active.
In the case of `C#CC/C(C)=C/CC/C(C)=C/CC/C(C)=C/CC/C(C)=C/CCc1ccoc1`, the “growth inhibition (GI)” value in the data set with DU-145 [1] and in the data set with DU-145 [2] was “Active” each time.
For the molecule `C/C(=C\CC/C(C)=C/CCc1ccoc1)CC/C=C(\C)CC/C=C(\C)CCc1cn(CCCCCNC(=O)CSC[C@H](NC(=O)c2ccc(C(=O)c3ccccc3)cc2)C(=O)NCCOCCOCCOCCn2cc(CNC(=O)CCCC[C@@H]3SC[C@@H]4NC(=O)N[C@@H]43)nn2)nn1`, the “growth inhibition (GI)” value in the data set with DU-145 [3] was “inactive”. In addition, the outcome in the data set on DU-145 [4] was inactive.
Turning to `CC(C)=CCC/C(C)=C/CC/C(C)=C/CC/C(C)=C/CCc1ccoc1`, the “growth inhibition (GI)” value in the data set with DU-145 [1] and in the data set on DU-145 [2] was “Active” in each case.
Take `C/C(=C\CC/C(C)=C/CC/C(C)=C/CC/C(C)=C/CCc1ccoc1)CO`: the “growth inhibition (GI)” value in the data set on DU-145 [1] and in the data set with DU-145 [2] was “Active” each time.
Turning to `CC(=O)OC/C(C)=C/CC/C(C)=C/CC/C(C)=C/CC/C(C)=C/CCc1ccoc1`, the “growth inhibition (GI)” value in the data set on DU-145 [1] and in the data set on DU-145 [2] was “Active” throughout.
Take `C#CCC/C(C)=C/CC/C(C)=C/CC/C(C)=C/CC/C(C)=C/CCc1ccoc1`: the “growth inhibition (GI)” value in the data set with DU-145 [1] and with DU-145 [2] was “Active” each time. Besides, the “growth inhibition (GI)” value in the data set on DU-145 [5] and with DU-145 [9] was “Dose-dependent effect” each time. Moreover, the level, % of control at 5 mg/kg with CCRF S-180 [6] was determined as 45%. Further, the level, % of control at 10 mg/kg with CCRF S-180 [7] amounted to 26%. Also, the Activity entry with Mus musculus [8] and with Mus musculus [10] was “Non-toxic” throughout. Further, in the data set on CCRF S-180 [11], the level, % of control at 25 mg/kg amounted to 11%.
